Published values collected from several papers.
Protocols differ between the studies behind these lines. In brackets after ≈: the same amount, converted by molar mass.
Organism: Pichia kudriavzevii

Compound | assay | system | setting | measurement | value
CCCCOc1c(OC)cc(NC(C)CCCN)c2nc(C(C)(C)C)cc(C)c12 (stereo not drawn) | microbial killing | ATCC6258 |  | MFC | 10 mg/L (≈ 24.9 µM)
CCCCCCCCCCCCCN1CCNCC1 | microbial growth, broth dilution | ATCC6258 | 48 h | MIC | 0.975 mg/L
C[C@@H]1[C@H](O)[C@@H](C)/C=C/C=C/C=C/C=C/C=C/C=C/C=C/[C@H](O[C@@H]2O[C@H](C)[C@@H](O)[C@H](N)[C@@H]2O)C[C@@H]2O[C@](O)(C[C@@H](O)C[C@@H](O)[C@H](O)CC[C@@H](O)C[C@@H](O)CC(=O)O[C@H]1C)C[C@H](O)[C@H]2C(=O)O | microbial growth | ATCC6258 |  | MIC | 1.35 µM
C#CCCCCCCCCC=CCC(O)CC(O)CO (stereo not drawn) | microbial growth, broth dilution | ATCC6258 |  | IC50 | > 8 mg/L
CCCCCCCCCCCCCCN1CCOCC1 | microbial growth, broth dilution | ATCC6258 | 48 h | MIC | > 31.3 mg/L
C[C@@H]1[C@H](O)[C@@H](C)/C=C/C=C/C=C/C=C/C=C/C=C/C=C/[C@H](O[C@@H]2O[C@H](C)[C@@H](O)[C@H](N)[C@@H]2O)C[C@@H]2O[C@](O)(C[C@@H](O)C[C@@H](O)[C@H](O)CC[C@@H](O)C[C@@H](O)CC(=O)O[C@H]1C)C[C@H](O)[C@H]2C(=O)O | microbial killing | ATCC6258 |  | MFC | 1.25 mg/L (≈ 1.35 µM)
CC(C)C1=CC2=CC(=O)[C@H]3C(C)(C)CCC[C@]3(C)C2=C(O)C1=O | microbial growth | ATCC6258 |  | IC50 | 12 mg/L (≈ 38.2 µM)
CCCCCCCOc1c(OC)cc(NC(C)CCCNC(=O)C(N)C(C)CC)c2nc(C(C)(C)C)ccc12 (stereo not drawn) | microbial growth | ATCC6258 |  | IC50 | 4.38 mg/L (≈ 8.07 µM)
CN1CCN(CC(O)(Cn2cncn2)c2ccc(F)cc2F)CC1 (stereo not drawn) | microbial growth, broth dilution | ATCC6258 | 48 h | MIC | 15.6 mg/L
Nc1[nH]c(=O)ncc1F | microbial growth |  |  | MIC90 | 8 mg/L (≈ 62 µM)
COc1cc(NC(C)CCCN)c2nc(C(C)(C)C)ccc2c1Oc1ccc(Cl)c(Cl)c1 (stereo not drawn) | microbial growth | ATCC6258 |  | IC50 | 8.65 mg/L (≈ 18.2 µM)
OC(Cn1cncn1)(Cn1cncn1)c1ccc(F)cc1F | microbial growth, broth dilution |  | 24 h | MIC90 | 256 mg/L (≈ 836 µM)
C[C@@H]1[C@H](O)[C@@H](C)/C=C/C=C/C=C/C=C/C=C/C=C/C=C/[C@H](O[C@@H]2O[C@H](C)[C@@H](O)[C@H](N)[C@@H]2O)C[C@@H]2O[C@](O)(C[C@@H](O)C[C@@H](O)[C@H](O)CC[C@@H](O)C[C@@H](O)CC(=O)O[C@H]1C)C[C@H](O)[C@H]2C(=O)O | microbial growth |  |  | MIC90 | 0.125 mg/L (≈ 0.135 µM)
CN1CCNCC1 | microbial growth, broth dilution | ATCC6258 | 48 h | MIC | > 31.3 mg/L
CCCCCCCCCCCCCC(O)CC(O)CO (stereo not drawn) | microbial growth, broth dilution | ATCC6258 |  | IC50 | 196 mg/L (≈ 681 µM)
CCCCCOc1c(OC)cc(NC(C)CCCNC(=O)C(N)Cc2ccccc2)c2nc(C(C)(C)C)ccc12 (stereo not drawn) | microbial growth | ATCC6258 |  | IC50 | 7.37 mg/L (≈ 13.4 µM)
CCCCCCCCCCCCCN1CCN(CC(O)(Cn2cncn2)c2ccc(F)cc2F)CC1 (stereo not drawn) | microbial growth, broth dilution | ATCC6258 | 48 h | MIC | 0.975 mg/L
CCCCCOc1c(OC)cc(NC(C)CCCNC(=O)C(N)CC(C)C)c2nc(C(C)(C)C)ccc12 (stereo not drawn) | microbial killing | ATCC6258 |  | MFC | 10 mg/L (≈ 19.4 µM)
CCCCCCCCCCCCN1CCNCC1 | microbial growth, broth dilution | ATCC6258 | 48 h | MIC | 1.95 mg/L
CCCCCCOc1c(OC)cc(NC(C)CCCN)c2nc(C(C)(C)C)cc(C)c12 (stereo not drawn) | microbial killing | ATCC6258 |  | MFC | 5 mg/L (≈ 11.6 µM)
OC(Cn1cncn1)(Cn1cncn1)c1ccc(F)cc1F | microbial growth |  |  | MIC90 | 64 mg/L (≈ 209 µM)
C[C@@H]1[C@H](O)[C@@H](C)/C=C/C=C/C=C/C=C/C=C/C=C/C=C/[C@H](O[C@@H]2O[C@H](C)[C@@H](O)[C@H](N)[C@@H]2O)C[C@@H]2O[C@](O)(C[C@@H](O)C[C@@H](O)[C@H](O)CC[C@@H](O)C[C@@H](O)CC(=O)O[C@H]1C)C[C@H](O)[C@H]2C(=O)O | microbial growth, broth dilution | ATCC6258 |  | IC50 | 0.65 mg/L (≈ 0.703 µM)
C[C@@H]1[C@H](O)[C@@H](C)/C=C/C=C/C=C/C=C/C=C/C=C/C=C/[C@H](O[C@@H]2O[C@H](C)[C@@H](O)[C@H](N)[C@@H]2O)C[C@@H]2O[C@](O)(C[C@@H](O)C[C@@H](O)[C@H](O)CC[C@@H](O)C[C@@H](O)CC(=O)O[C@H]1C)C[C@H](O)[C@H]2C(=O)O | microbial growth, broth dilution | ATCC6258 | 48 h | MIC | 3.9 mg/L
CCCCCOc1c(OC)cc(NC(C)CCCNC(=O)C(N)Cc2cc3ccccc3[nH]2)c2nc(C(C)(C)C)ccc12 (stereo not drawn) | microbial growth | ATCC6258 |  | IC50 | 4.28 mg/L (≈ 7.28 µM)
